Source: ChEMBL document CHEMBL1667738, “Sesquiterpene benzoxazoles and sesquiterpene quinones from the marine sponge Dactylospongia elegans” (2011)

Tests used:
HT-29 = assay: Cytotoxicity against human HT-29 cells after 48 hrs by SRB assay; type: functional; conditions: HT-29, 48 h
Procedure, shortened: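 CHO-K1 (Chinese hamster ovary subclone) and HT-29 cells grown in MEM with Earle's salts, L-glutamine, nonessential amino acids and sodium pyruvate. Seeded at 5000 cells/well. Compounds dissolved in DMSO, serially diluted in medium, and tested at 10 concentrations spanning 66.7–0.01 µg/mL. SRB protein read at 490 nm at 0 and 48 h. GI50 derived against vehicle-only and time-zero values.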

MCF7 = assay: Cytotoxicity against human MCF7 cells after 48 hrs by SRB assay; type: functional; conditions: MCF7, 48 h
Procedure, shortened: (§1)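 Cells grown in RPMI 1640 with L-glutamine and 5% fetal bovine serum, in a humidified incubator at 37 °C and 5% CO2. Seeded at 5000 cells/well. Pure compounds dissolved in DMSO, serially diluted in medium, and tested at 10 concentrations between 66.7 and 0.01 µg/mL. Total protein measured by SRB at 490 nm at 0 and 48 h. GI50 taken against vehicle-only and time-zero readings.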

NCI-H460 = assay: Cytotoxicity against human H460 cells after 48 hrs by SRB assay; type: functional; conditions: NCI-H460, 48 h; procedure, shortened: as §1
CHO-K1 = assay: Cytotoxicity against Chinese hamster CHO-K1 cells after 48 hrs by SRB assay; conditions: Cricetulus griseus, CHO-K1, 48 h
SF-268 = assay: Cytotoxicity against human SF268 cells after 48 hrs by SRB assay; type: functional; conditions: SF-268, 48 h; procedure, shortened: as §1

| Compound | GI50 (HT-29) [µM] | GI50 (MCF7) [µM] | GI50 (NCI-H460) [µM] | GI50 (CHO-K1) [µM] | GI50 (SF-268) [µM] |
| --- | --- | --- | --- | --- | --- |
| C=C1CCC[C@@]23OC4=C(C[C@]2(C)[C@@H](C)CC[C@@]13C)C(=O)C(OC)=CC4=O [DACTYLOQUINONE B] | 46 | 41 | 30 | 43 | 32 |
| C=C1CCC[C@H]2[C@](C)(CC3=C(O)C(=O)C=C(OC)C3=O)[C@@H](C)CC[C@]12C [ILIMAQUINONE] | 5.4 | 3.9 | 1.8 | 2 | 2.7 |
| C=C1CCC[C@H]2[C@](C)(Cc3c(OC(C)=O)c(OC(C)=O)cc4ncoc34)[C@@H](C)CC[C@]12C [NAKIJINOL B DIACETATE] | 15 | 19 | 6.8 | 5.2 | 9 |
| C=C1CCC[C@H]2[C@](C)(Cc3c(O)c(O)cc4ncoc34)[C@@H](C)CC[C@]12C [NAKIJINOL B] | 21 | 35 | 24 | 11 | 24 |
| C=C1CCC[C@H]2[C@](C)(CC3=C(O)C(=O)C=C(NCC(=O)O)C3=O)[C@@H](C)CC[C@]12C [SMENOSPONGINE B] | 6 | 10 | 6 | 3 | 9.7 |
| C=C1CCC[C@H]2[C@](C)(CC3=C(O)C(=O)C=C(NCCC(=O)O)C3=O)[C@@H](C)CC[C@]12C [SMENOSPONGINE C] | 28 | 31 | 14 | 18 | 20 |
